Bioassay records (PubChem)
The sample as a whole holds a higher share of hits than the screen did.
hiPSC survival – increases survival of single human iPS cells; survival enhancement, % at 20 µM; 360,000 compounds, 0.044% hits; AID 602274; hiPSC single-cell survival, ATPlite luminescence; 100% = ROCK inhibitor wells, 0% = DMSO; in the data active = survival enhancement above about 18%;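 note: cells exposed to compounds for 16 hours before the ATP read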
UPR CHOP act – apoptotic UPR (CHOP) activation. 330,000 compounds, 0.34% hits. CHO-CHOP luciferase reporter, luminescence; percent of tunicamycin response over DMSO baseline. activation, % at 10 µM. AID 449763;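 active = at 10 µM dose, activation of 40% or more, normalized to positive control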;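 note: 100% = tunicamycin at 10 µg/mL and 0% = DMSO alone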
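measured by = luciferase luminescence | assay system = CHO-CHOP cells, stable luciferase reporter of PERK-eIF2a-CHOP signalling | amount = 500 reporter cells seeded per well | timing = 6 h compound exposure at 37 °C after overnight seeding | controls = positive tunicamycin 10 µg/mL, negative DMSO alone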
Cardio protect – modulators protecting cardiomyocytes from myocardial damage | H9c2 cardiomyocytes, H2O2 injury protection, ATPLite, 2 h | protection from H2O2 cell death, % at 20 µM | 360,000 compounds, 0.63% hits;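 active = compounds giving at least 50% protection of heart cells from peroxide-induced death in the single-dose screen, raw or plate-pattern-corrected value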;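 note: 0% = DMSO wells with peroxide and 100% = DMSO wells without peroxide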
XBP1 UPR activ – activators of adaptive arm of unfolded protein response (XBP1); 330,000 compounds, 0.33% hits; CHO-XBP1 luciferase reporter, IRE1-XBP1 UPR activation, luminescence; percent of tunicamycin response, DMSO as zero; activation, % at 20 µM;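 active = versus positive control, 20 µM dose yields 30% or more activation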;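 note: 100% = tunicamycin at 10 µg/mL and 0% = DMSO only wells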
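Material: CHO-XBP1 cells stably carrying IRE1-XBP1-driven luciferase reporter / Amount: 1000 cells per well / Compound: 20 µM, 1% DMSO / Times: 6 h treatment, 37 °C / Detection: luciferase luminescence / Measure: % activation of reporter signal versus tunicamycin and DMSO controls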
CHOP inh – inhibitors of CHOP induction in ER stress response; CHO-K1 CHOP-promoter luciferase, tunicamycin-induced, 15-18 h; inhibition, % at 10 µM; 220,000 compounds, 3.8% hits; AID 2732;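 active = compounds that reduced the stress-induced luciferase reporter signal by more than about 70% of percent inhibition, limit read from the data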;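 note: 0% = tunicamycin plus vehicle and 100% = wells without tunicamycin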
* hit, by the source's call; . = not tested or not shown.

SMILES	hiPSC survival	UPR CHOP act	Cardio protect	XBP1 UPR activ	CHOP inh
CCOc1ccc(-n2cc(-c3ccccc3)c3c(N4CCOCC4)ncnc32)cc1	11	0	63*	4	-2
COc1cccc(NCc2cc3c(C(C)(C)C)nn(-c4ccccc4)c3[nH]c2=O)c1	0	2	10	2	71*
COCCn1c(SCC(=O)Nc2cc(C)on2)nc2ccccc2c1=O	-2	0	-6	-3	.
O=C(CP(=O)(c1ccccc1)c1ccccc1)N/N=C/c1cc(Br)cc(Br)c1O	-2	1	71*	0	50
O=C(CCc1nc2ccccc2c(=O)[nH]1)Nc1cccc(S(=O)(=O)N2CCOCC2)c1	-1	2	26	-2	.
S=c1[nH]nc(COc2ccccc2)n1C1CCCCC1	-2	1	-9	-3	29
Cc1cc(Nc2cccc(F)c2)nc(NCc2ccccc2)n1	-3	3	-20	-4	71*
O=C1OCCN1C(=O)[C@H]1[C@H](c2ccc([N+](=O)[O-])cc2)C(c2ccccc2)=NN1c1ccc(Br)cc1	1	2	55*	1	.
CC(NNC(=S)N1CCCCCC1)c1ccc2ccccc2n1 (stereo not given)	4	.	0	.	.
O=S1(=O)CC(N2CC=CC2)CN1Cc1cn(Cc2ccccc2)nn1 (stereo not given)	0	.	.	.	.
Cc1cc(C(=O)NC(=S)Nc2cccc(NC(=O)C(C)C)c2)ccc1[N+](=O)[O-]	0	2	-16	1	81*
CCSc1nnc([C@H](Cc2ccccc2)NC(=O)OC(C)(C)C)o1	2	2	-2	-3	10
CC(C)CCNC(=O)c1cc(S(=O)(=O)N2CCC3(CC2)OCCO3)ccc1F	-2	.	-2	.	.
Cc1cccc(NC(c2ccc(O)cc2)c2ccc3ccc(C)nc3c2O)n1 (stereo not given)	4	-1	92*	-3	-76
CC(C)OP(=O)(OC(C)C)C(Nc1ccccc1)c1ccc2c(c1)OCO2 (stereo not given)	1	1	23	-2	-6
CCOC(=O)c1ccc(NC(=O)Cn2nnc(-c3ccccc3)n2)cc1	-2	-3	-8	-1	61
Nc1c(N=Nc2cccc(Cl)c2)c(=O)[nH]n1-c1ccccc1	-2	4	4	3	72*
OCC[C@@H]1C[C@H](O)[C@@H](O)[C@]2(OCc3cc(Cl)ccc32)O1	2	.	6	.	.
COc1ccc(CNC(=O)c2ccc(Cn3nc(C)c([N+](=O)[O-])c3C)o2)cc1	4	-1	87*	1	-3
CCOC(=O)N1CCN(S(=O)(=O)c2ccc(C(=O)NNc3nc4c(C)cccc4s3)cc2)CC1	2	1	50*	2	13
O=C(NCCc1ccc(Cl)cc1)C1CCC(CNc2nc(=S)[nH]c3ccccc23)CC1 (stereo not given)	0	-1	1	27	87*
CCc1ccc(NC(=O)c2ccc(F)c(S(=O)(=O)N(CC)c3ccccc3)c2)cc1	-2	4	-6	-2	77*
O=C(N/N=C\c1ccccn1)c1cccc(C(=O)N/N=C\c2ccccn2)n1	0	1	54*	-3	.
CC(=O)C1CCC2C3CCC4CC(=O)CCC4(C)C3C=CC12C (stereo not given)	1	.	-10	.	.
COc1ccc(C(=O)Nc2nc(-c3cccs3)cs2)cc1	-1	5	1	11	17
SMILES	hiPSC survival	UPR CHOP act	Cardio protect	XBP1 UPR activ	CHOP inh
COc1ccc2c(c1)CO[C@]21O[C@H](CCO)C[C@H](O)[C@H]1O	-2	.	4	.	.
CCn1c(SC(C)C(=O)Nc2ccc3c(c2)OCCO3)nnc1C1CC1 (stereo not given)	0	-1	-3	-2	.
Cc1c(N=Nc2c(-c3ccc([N+](=O)[O-])cc3)[nH]n(C(N)=S)c2=O)cccc1[N+](=O)[O-]	-1	.	-16	.	106*
O=C(Nc1ccccc1Cc1ccccc1)c1ccccc1NS(=O)(=O)c1ccc(Cl)s1	0	6	-16	0	71*
CCC(C)Sc1nc2c(cnn2-c2ccc(C)c(C)c2)c(=O)[nH]1 (stereo not given)	0	1	-2	7	12
CN1CCc2cc(O)c(O)cc2C(c2ccccc2)C1 (stereo not given)	2	2	54*	-3	-12
CSC(=O)NC12CC3CC(CC(C)(C3)C1)C2	2	2	-5	-1	78*
COc1ccccc1CCn1cnc(Cc2ccccc2)c1C(C)C	0	.	.	.	.
Cc1ccc(-c2nn3c(C)nnc3s2)cc1NC(=O)c1ccc(-c2cccc(Cl)c2)o1	6	2	65*	-1	50
Cc1ccc(NC(=O)CSc2nnnn2C2CCCC2)cc1S(=O)(=O)N1CCOCC1	0	2	-7	-3	.
OCCNCc1cc(Br)ccc1OCc1ccc(Cl)cc1Cl	-4	.	-20	.	90*
Cc1ccc(Oc2ccc(-c3nc(N)nc(N)n3)cc2)cc1C	1	2	-6	-1	89*
Cc1ccc2cc3cc(C(=O)N4CCN(C(=O)c5ccco5)CC4)sc3nc2c1	0	4	37	-5	3
Cc1c(C(=O)Nc2nnc(SCc3ccccc3Cl)s2)cccc1[N+](=O)[O-]	0	1	-8	-1	78*
CCOC(=O)c1cnc2ccc(C(=O)OC)cc2c1NCCc1ccc(OC)c(OC)c1	-1	-2	53*	-3	39
CCNC(=O)C1(C)CCCN(C(=O)c2cc(-c3ccccc3)cs2)C1 (stereo not given)	-4	.	1	.	.
COc1ccc(C=NNc2ccc([N+](=O)[O-])cc2S(=O)(=O)Nc2ccccc2C(=O)O)cc1OC	-1	0	-1	-2	.
O=c1[nH]nc(-c2ccc(NCCCO)c([N+](=O)[O-])c2)c2ccccc12	-1	-3	58*	-1	.
CC(C)OC(=O)C(C(=O)C(F)(F)F)c1cc(NS(=O)(=O)c2ccc3ccccc3c2)c2ccccc2c1O (stereo not given)	-1	3	-10	-1	92*
CNC(=O)[C@H]1O[C@@H](n2cnc3c(NCc4ccc(N)cc4)ncnc32)C(O)[C@H]1O (stereo not given in full)	.	.	.	.	-28
O=C(NNC(=O)c1cc2cc(Br)ccc2oc1=O)c1ccc(O)cc1O	1	-1	77*	0	23
COc1ccc(-c2cc(=O)c3c(O)cc(O)cc3o2)cc1	0	2	-11	-6	.
O=S1(=O)CC(N2CC=CC2)CN1C1CCCCC1 (stereo not given)	0	.	2	.	.
O=C(CSc1nc2ccc(Cl)cc2[nH]1)Nc1ccc2c(c1)CCC2	-1	2	-21	-2	71*
C/C(=N\NC(=O)COc1ccc(C)cc1C(C)C)c1ccc(-n2ccnc2)cc1	-2	9	-10	3	93*
SMILES	hiPSC survival	UPR CHOP act	Cardio protect	XBP1 UPR activ	CHOP inh
CCCC(=O)N(Cc1cc2cc(OC)ccc2[nH]c1=O)c1ccccc1OC	5	.	8	.	.
COc1cccc(C(=O)Nc2nc(-c3ccc(S(=O)(=O)N4CCOCC4)cc3)cs2)c1	-1	2	13	-4	84*
COc1cc(OC)c(NC(=O)c2cc3ccccc3cc2O)cc1Cl	-2	.	-21	.	.
CCCn1c(SC(C(=O)Nc2cccc(OC)c2)c2ccccc2)nc2ccccc2c1=O (stereo not given)	2	0	50*	0	21
Cc1ccc(C(=O)/C=C/Nc2cccc(O)c2)cc1	-3	-5	-21	-9	60
CCN(CC)CCn1c(=S)[nH]c2cc(C(=O)NCCc3ccc(OC)c(OC)c3)ccc2c1=O	2	.	7	.	.
